Test results from ChEMBL document CHEMBL4038328, “Structure-Guided Optimization of HIV Integrase Strand Transfer Inhibitors” (J Med Chem, 2017).

Legend:
[1] = test system: Human immunodeficiency virus 1; experiment: Antiviral activity against VSV-G pseudotyped HIV1 harboring integrase N155H mutant infected in HOS cells pretreated […] for 3 hrs followed by viral infection measured after 48 hrs by luciferase reporter gene assay relative to dolutegravir; format: functional
[2] = test system: Human immunodeficiency virus 1; experiment: Antiviral activity against VSV-G pseudotyped HIV1 harboring wild-type integrase infected in HOS cells pretreated […] for 3 hrs followed by viral infection measured after 48 hrs by luciferase reporter gene assay relative to dolutegravir; format: functional
[3] = test system: Human immunodeficiency virus 1; experiment: Selectivity ratio of EC50 for VSV-G pseudotyped HIV1 harboring integrase E92Q mutant infected in HOS cells to EC50 for VSV-G pseudotyped HIV1 harboring wild-type integrase infected in HOS cells; format: functional
Method in brief: (§1)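 Fold change is the EC50 against the mutant-IN vector divided by the EC50 against the WT-IN vector. Both come from the single-round luciferase infectivity assay in HOS cells, with a 3 h compound pretreatment followed by 48 h infection.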

[4] = test system: Human immunodeficiency virus 1; experiment: Antiviral activity against VSV-G pseudotyped HIV1 harboring integrase H51Y/R263K double mutant infected in HOS cells pretreated […] for 3 hrs followed by viral infection measured after 48 hrs by luciferase reporter gene assay; format: functional, cell-based; conditions: Human immunodeficiency virus 1, HOS
Method in brief: (§2)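 Single-round luciferase HIV-1 vector (pNLNgoMIVR−ΔLUC carrying WT or mutant IN) was pseudotyped with VSV-g by calcium phosphate co-transfection of 293 cells, and supernatant was harvested after 48 h. HOS cells were seeded at 4000/well in DMEM with 5% FBS and 5% newborn calf serum. They were pretreated 3 h at 37 °C with 5–0.0001 μM (11 serial dilutions), then infected for 48 h. Luminescence was normalized to untreated cells, and EC50 came from nonlinear regression.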

[5] = test system: Human immunodeficiency virus 1; experiment: Antiviral activity against VSV-G pseudotyped HIV1 harboring integrase T66I mutant infected in HOS cells pretreated […] for 3 hrs followed by viral infection measured after 48 hrs by luciferase reporter gene assay; format: functional, cell-based; conditions: Human immunodeficiency virus 1, HOS; method in brief: as §2
[6] = test system: Human immunodeficiency virus 1; experiment: Selectivity ratio of EC50 for VSV-G pseudotyped HIV1 harboring integrase G140S/Q148H mutant infected in HOS cells to EC50 for VSV-G pseudotyped HIV1 harboring wild-type integrase infected in HOS cells; format: functional; method in brief: as §1
[7] = test system: Human immunodeficiency virus 1; experiment: Selectivity ratio of EC50 for VSV-G pseudotyped HIV1 harboring integrase G118R mutant infected in HOS cells to EC50 for VSV-G pseudotyped HIV1 harboring wild-type integrase infected in HOS cells; format: functional; method in brief: as §1
[8] = test system: Human immunodeficiency virus 1; experiment: Antiviral activity against VSV-G pseudotyped HIV1 harboring integrase H51Y/R263K double mutant infected in HOS cells pretreated […] for 3 hrs followed by viral infection measured after 48 hrs by luciferase reporter gene assay relative to dolutegravir; format: functional
[9] = test system: Human immunodeficiency virus 1; experiment: Antiviral activity against VSV-G pseudotyped HIV1 harboring wild-type integrase infected in HOS cells pretreated […] for 3 hrs followed by viral infection measured after 48 hrs by luciferase reporter gene assay; format: functional, cell-based; conditions: Human immunodeficiency virus 1, HOS; method in brief: as §2
[10] = test system: Human immunodeficiency virus 1; experiment: Selectivity ratio of EC50 for VSV-G pseudotyped HIV1 harboring integrase T66I mutant infected in HOS cells to EC50 for VSV-G pseudotyped HIV1 harboring wild-type integrase infected in HOS cells; format: functional; method in brief: as §1
[11] = test system: Human immunodeficiency virus 1; experiment: Antiviral activity against VSV-G pseudotyped HIV1 harboring integrase G118R mutant infected in HOS cells pretreated […] for 3 hrs followed by viral infection measured after 48 hrs by luciferase reporter gene assay relative to dolutegravir; format: functional
[12] = test system: Human immunodeficiency virus 1; experiment: Antiviral activity against VSV-G pseudotyped HIV1 harboring integrase R263K mutant infected in HOS cells pretreated […] for 3 hrs followed by viral infection measured after 48 hrs by luciferase reporter gene assay relative to dolutegravir; format: functional
HOS = experiment: Cytotoxicity against HOS cells assessed as reduction in cell viability after 48 hrs by ATPLite luminescence assay; format: cell-based; conditions: human, hos, 48 h
Method in brief: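 HOS cells seeded at 4000 per well the day before, exposed to compounds over 250 to 0.05 μM at 37 °C for 48 h. ATP measured by luminescence after lysis and 20 min signal development at room temperature.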

[13] = test system: Human immunodeficiency virus 1; experiment: Antiviral activity against VSV-G pseudotyped HIV1 harboring integrase G140S/Q148H double mutant infected in HOS cells pretreated […] for 3 hrs followed by viral infection measured after 48 hrs by luciferase reporter gene assay; format: functional, cell-based; conditions: Human immunodeficiency virus 1, HOS; method in brief: as §2
[14] = test system: Human immunodeficiency virus 1; experiment: Antiviral activity against VSV-G pseudotyped HIV1 harboring integrase E92Q mutant infected in HOS cells pretreated […] for 3 hrs followed by viral infection measured after 48 hrs by luciferase reporter gene assay relative to dolutegravir; format: functional
[15] = test system: Human immunodeficiency virus 1; experiment: Antiviral activity against VSV-G pseudotyped HIV1 harboring integrase H51Y mutant infected in HOS cells pretreated […] for 3 hrs followed by viral infection measured after 48 hrs by luciferase reporter gene assay; format: functional, cell-based; conditions: Human immunodeficiency virus 1, HOS; method in brief: as §2
[16] = test system: Human immunodeficiency virus 1; experiment: Antiviral activity against VSV-G pseudotyped HIV1 harboring integrase G140S/Q148H double mutant infected in HOS cells pretreated […] for 3 hrs followed by viral infection measured after 48 hrs by luciferase reporter gene assay relative to dolutegravir; format: functional
[17] = test system: Human immunodeficiency virus 1; experiment: Antiviral activity against VSV-G pseudotyped HIV1 harboring integrase H51Y mutant infected in HOS cells pretreated […] for 3 hrs followed by viral infection measured after 48 hrs by luciferase reporter gene assay relative to dolutegravir; format: functional
[18] = Inhibition of HIV1 integrase 3' processing activity using 5'-end 32P labeled DNA substrate measured after 2 hrs by PAGE based phosphor imaging method; parameters: species or system Human immunodeficiency virus 1
Method in brief: (§3)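 Gel-based assay, Mg2+ cofactor: 400 nM integrase with 20 nM DNA substrate 5′-32P-labeled on transferred strand in 50 mM MOPS pH 7.2, 7.5 mM MgCl2, 14 mM 2-mercaptoethanol, inhibitor or DMSO; 2 h at 37 °C. Stopped with formamide/SDS loading buffer; products resolved on 16% denaturing polyacrylamide gels, quantified by phosphorimaging.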

[19] = test system: Human immunodeficiency virus 1; experiment: Antiviral activity against VSV-G pseudotyped HIV1 harboring integrase G118R mutant infected in HOS cells pretreated […] for 3 hrs followed by viral infection measured after 48 hrs by luciferase reporter gene assay; format: functional, cell-based; conditions: Human immunodeficiency virus 1, HOS; method in brief: as §2
[20] = test system: Human immunodeficiency virus 1; experiment: Selectivity ratio of EC50 for VSV-G pseudotyped HIV1 harboring integrase H51Y/R263K double mutant infected in HOS cells to EC50 for VSV-G pseudotyped HIV1 harboring wild-type integrase infected in HOS cells; format: functional; method in brief: as §1
[21] = test system: Human immunodeficiency virus 1; experiment: Selectivity ratio of EC50 for VSV-G pseudotyped HIV1 harboring integrase N155H mutant infected in HOS cells to EC50 for VSV-G pseudotyped HIV1 harboring wild-type integrase infected in HOS cells; format: functional; method in brief: as §1
[22] = test system: Human immunodeficiency virus 1; experiment: Antiviral activity against VSV-G pseudotyped HIV1 harboring integrase Y143R mutant infected in HOS cells pretreated […] for 3 hrs followed by viral infection measured after 48 hrs by luciferase reporter gene assay relative to dolutegravir; format: functional
[23] = test system: Human immunodeficiency virus 1; experiment: Antiviral activity against VSV-G pseudotyped HIV1 harboring integrase T66I mutant infected in HOS cells pretreated […] for 3 hrs followed by viral infection measured after 48 hrs by luciferase reporter gene assay relative to dolutegravir; format: functional
[24] = test system: Human immunodeficiency virus 1; experiment: Antiviral activity against VSV-G pseudotyped HIV1 harboring integrase E92Q mutant infected in HOS cells pretreated […] for 3 hrs followed by viral infection measured after 48 hrs by luciferase reporter gene assay; format: functional, cell-based; conditions: Human immunodeficiency virus 1, HOS; method in brief: as §2
[25] = test system: Human immunodeficiency virus 1; experiment: Selectivity ratio of EC50 for VSV-G pseudotyped HIV1 harboring integrase H51Y mutant infected in HOS cells to EC50 for VSV-G pseudotyped HIV1 harboring wild-type integrase infected in HOS cells; format: functional; method in brief: as §1
[26] = test system: Human immunodeficiency virus 1; experiment: Selectivity ratio of EC50 for VSV-G pseudotyped HIV1 harboring integrase R263K mutant infected in HOS cells to EC50 for VSV-G pseudotyped HIV1 harboring wild-type integrase infected in HOS cells; format: functional; method in brief: as §1
[27] = test system: Human immunodeficiency virus 1; experiment: Antiviral activity against VSV-G pseudotyped HIV1 harboring integrase R263K mutant infected in HOS cells pretreated […] for 3 hrs followed by viral infection measured after 48 hrs by luciferase reporter gene assay; format: functional, cell-based; conditions: Human immunodeficiency virus 1, HOS; method in brief: as §2
[28] = test system: Human immunodeficiency virus 1; experiment: Selectivity ratio of EC50 for VSV-G pseudotyped HIV1 harboring integrase Y143R mutant infected in HOS cells to EC50 for VSV-G pseudotyped HIV1 harboring wild-type integrase infected in HOS cells; format: functional; method in brief: as §1
[29] = test system: Human immunodeficiency virus 1; experiment: Antiviral activity against VSV-G pseudotyped HIV1 harboring integrase Y143R mutant infected in HOS cells pretreated […] for 3 hrs followed by viral infection measured after 48 hrs by luciferase reporter gene assay; format: functional, cell-based; conditions: Human immunodeficiency virus 1, HOS; method in brief: as §2
[30] = Inhibition of HIV1 integrase strand transfer activity using 5'-end 32P labeled DNA substrate measured after 2 hrs by PAGE based phosphor imaging method; parameters: species or system Human immunodeficiency virus 1; method in brief: as §3
[31] = test system: Human immunodeficiency virus 1; experiment: Antiviral activity against VSV-G pseudotyped HIV1 harboring integrase N155H mutant infected in HOS cells pretreated […] for 3 hrs followed by viral infection measured after 48 hrs by luciferase reporter gene assay; format: functional, cell-based; conditions: Human immunodeficiency virus 1, HOS; method in brief: as §2

| SMILES | Ratio EC50 [3] | EC50 [4] [nM] | EC50 [5] [nM] | Ratio EC50 [6] | Ratio EC50 [7] | EC50 [9] [nM] | Ratio EC50 [10] | CC50 (HOS) [nM] | EC50 [13] [nM] | EC50 [15] [nM] | IC50 [18] [nM] | EC50 [19] [nM] | Ratio EC50 [20] | Ratio EC50 [21] | EC50 [24] [nM] | Ratio EC50 [25] | Ratio EC50 [26] | EC50 [27] [nM] | Ratio EC50 [28] | EC50 [29] [nM] | further results |
| --- | --- | --- | --- | --- | --- | --- | --- | --- | --- | --- | --- | --- | --- | --- | --- | --- | --- | --- | --- | --- | --- |
| COC(=O)CCc1cnc2c(c1)c(N)c(C(=O)NCc1ccc(F)cc1F)c(=O)n2O | 3 | 2.4 | 0.53 | 8 | 7 | 0.67 | 0.8 | > 250000 | 5.3 | 0.63 | 2900 | 4.8 | 3 | 3 | 2 | 0.9 | 0.7 | 0.5 | 1 | 0.67 | fold change (FC) [1]: 0.64; fold change (FC) [2]: 0.42; fold change (FC) [8]: 0.15; fold change (FC) [11]: 0.37; fold change (FC) [12]: 0.05; fold change (FC) [14]: 0.87; fold change (FC) [16]: 0.91; fold change (FC) [17]: 0.2; fold change (FC) [22]: 0.16; fold change (FC) [23]: 0.59; IC50 [30]: 3.1 nM |
| CC(=O)OCCCc1cnc2c(c1)c(N)c(C(=O)NCc1ccc(F)cc1F)c(=O)n2O | 1 | 3.9 | 0.75 | 9 | 4 | 1.4 | 0.5 | > 250000 | 13 | 0.8 | 14300 | 5.9 | 3 | 4 | 1.2 | 0.6 | 1 | 1.8 | 2 | 2.9 | EC50 [31]: 5.4 nM; IC50 [30]: 10 nM |
